pIC50: −log10 of the molar value. Activity calls are given as the source filed them. The calls are words filed in the database; no cut-off is given here.
How the values were obtained:
HL-60 = assay: Antiproliferative activity against human HL60 cells after 72 hrs by MTT assay; type: functional, cell-based; conditions: HL-60, 72 h
Jurkat [1] = assay: Antiproliferative activity against human Jurkat cells after 72 hrs by MTT assay; type: functional, cell-based
How it was run: (§1)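 Cells exposed to graded compound concentrations (from 10 mM DMSO stocks) in triplicate for 72 h at 37 °C. Viability measured by MTT. IC50 taken from dose-response curves, given as mean ± SE of at least three independent experiments run in triplicate.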

CCRF-CEM = assay: Antiproliferative activity against human CCRF-CEM cells after 72 hrs by MTT assay; type: functional, cell-based
RS4-11 = assay: Antiproliferative activity against human RS4:11 cells after 72 hrs by MTT assay; type: functional, cell-based; conditions: RS4-11, 72 h
HeLa [2] = assay: Antiproliferative activity against human HeLa cells after 72 hrs by MTT assay; type: functional, cell-based
How it was run: as §1, with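 “Cells grown in DMEM with 10% FBS, penicillin G and streptomycin. 8 × 10³ cells per well, incubated overnight at 37 °C in 5% CO₂, then” for “Cells”, “h.” for “h at 37 °C.”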

HT-29 = assay: Antiproliferative activity against human HT-29 cells after 72 hrs by MTT assay; type: functional, cell-based; conditions: HT-29, 72 h
How it was run: as §1, with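 “Cells grown in DMEM with 10% FBS, penicillin G and streptomycin. 8 × 10³ cells per well, incubated overnight at 37 °C in 5% CO₂, then” for “Cells”, “h.” for “h at 37 °C.”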

MCF7 = assay: Antiproliferative activity against human MCF7 cells after 72 hrs by MTT assay; type: functional, cell-based; conditions: MCF7, 72 h
How it was run: as §1, with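 “Cells grown in DMEM with 10% FBS, penicillin G and streptomycin. 8 × 10³ cells per well, incubated overnight at 37 °C in 5% CO₂, then” for “Cells”, “h.” for “h at 37 °C.”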

[3] = target: T1, Serine/threonine-protein kinase Nek2 (Homo sapiens) (UniProt P51955); assay: Inhibition of recombinant human full-length N-terminal GST-tagged NEK2 expressed in baculovirus infected Sf9 insect cells at 1 uM using MBP as substrate after 30 mins by ADP-Glo reagent based luminescence assay
T1 sequence (whole entry): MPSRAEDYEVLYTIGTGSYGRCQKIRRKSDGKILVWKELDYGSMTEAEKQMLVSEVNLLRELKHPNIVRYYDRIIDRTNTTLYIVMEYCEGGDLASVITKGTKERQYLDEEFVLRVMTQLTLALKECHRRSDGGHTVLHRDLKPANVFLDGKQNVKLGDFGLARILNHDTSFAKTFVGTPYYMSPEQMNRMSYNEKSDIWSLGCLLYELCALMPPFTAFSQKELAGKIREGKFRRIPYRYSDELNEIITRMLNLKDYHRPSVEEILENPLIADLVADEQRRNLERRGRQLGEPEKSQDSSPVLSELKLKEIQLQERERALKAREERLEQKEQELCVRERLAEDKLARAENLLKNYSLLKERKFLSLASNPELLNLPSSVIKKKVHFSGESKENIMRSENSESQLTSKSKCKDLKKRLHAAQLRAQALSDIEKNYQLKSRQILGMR
How it was run: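 Nek2 activity measured with the bioluminescent ADP-Glo kinase assay, compounds at 1 µM final concentration. Percentage inhibition given as means ± SEM of two independent experiments performed in duplicate.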

HeLa [4] = assay: Cell cycle arrest in human HeLa cells assessed as decrease in G1 phase at 0.5 to 1 uM after 24 hrs by propidium iodide staining based flow cytometry; type: functional
How it was run: (§2)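 5 × 10⁵ HeLa cells treated for 24 h at the indicated concentrations, then fixed in ice-cold 70% ethanol. Lysis buffer with RNase A and 0.1% Triton X-100 applied, cells stained with PI, and DNA content read by flow cytometry to give percentage of cells in each phase.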

PBL [5] = assay: Cytotoxicity against resting human PBL assessed as reduction in cell viability after 72 hrs by MTT assay; type: cell-based
How it was run: (§3)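 PBL isolated from healthy donors' buffy coats by density-gradient centrifugation and held overnight in RPMI-1640 with 10% FBS. Non-adherent cells without PHA resuspended at 5 × 10⁵ cells/mL and treated for 72 h. Viability read by MTT. IC50 reported as mean ± SEM of two separate experiments.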

PBL [6] = assay: Cytotoxicity against PHA-stimulated human PBL assessed as reduction in cell viability after 72 hrs by MTT assay; type: cell-based
How it was run: as §3, with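 “cells” for “cells without PHA”, “cells/mL with 2.5 μg/mL PHA” for “cells/mL”, “given graded compound concentrations.” for “treated for 72 h.”, “MTT after 72 h.” for “MTT.”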

HeLa [7] = assay: Cell cycle arrest in human HeLa cells assessed as decrease in G1 phase at 1 uM after 24 hrs by propidium iodide staining based flow cytometry; type: functional; set-up: scale not given: the % may be the effect or the level left; how it was run: as §2
Jurkat [8] = assay: Induction of apoptosis in human Jurkat cells at 100 nM after 24 to 48 hrs by annexin-V/FITC propidium iodide staining based flow cytometry; type: functional, cell-based
How it was run: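 Cells treated with compound at the indicated concentrations for 24 or 48 h, then double-stained with annexin V-FITC and PI. Phosphatidylserine exposure measured by flow cytometry. Means ± SEM of three independent experiments.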

HeLa [9] = assay: Induction of mitochondrial membrane depolarization in human HeLa cells at 0.5 to 1 uM after 12 to 24 hrs JC-1 staining based flow cytometry; type: functional, cell-based
How it was run: (§4)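 Cells treated at the indicated concentrations for the indicated times (12 and 24 h). Stained with JC-1 and analyzed by flow cytometry for dissipation of mitochondrial membrane potential.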

Jurkat [10] = assay: Induction of mitochondrial membrane depolarization in human Jurkat cells at 10 to 100 nM after 12 to 24 hrs JC-1 staining based flow cytometry; type: functional, cell-based; how it was run: as §4
HeLa [11] = assay: Induction of apoptosis in human HeLa cells assessed as cleaved caspase-9 expression at 0.5 to 1 uM after 24 hrs by Western blot analysis; type: functional, cell-based
How it was run: (§5)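 HeLa cells treated for 24 h and washed in ice-cold PBS. Cells lysed on ice for 30 min and lysate cleared at 15000 x g. 10 μg protein resolved by SDS-PAGE (7.5–15%) and blotted. Membranes blocked with 3% BSA, probed with antibodies to caspase-9 or γH2AX, detected by ECL. Bands quantified and normalized to β-actin, mean±SD of two gels.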

HeLa [12] = assay: Induction of GSH depletion in human HeLa cells at 0.5 to 10 uM after 30 mins by CMFDA-probe based flow cytometry; type: functional, cell-based; conditions: in the assay text read “after 12 to 24 hrs” for “after 30 mins”
How it was run: (§6)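 Cells treated with compound for 12–24 h, harvested, then loaded with 5 µM CMFDA at 37 °C for 30 min. GSH-dependent fluorescence measured by flow cytometry. Means ± S.E.M. of three independent experiments.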

Jurkat [13] = assay: Induction of GSH depletion in human Jurkat cells at 0.5 to 10 uM after 30 mins by CMFDA-probe based flow cytometry; type: functional, cell-based; conditions: in the assay text read “after 12 to 24 hrs” for “after 30 mins”; how it was run: as §6
HeLa [14] = assay: Induction of DNA damage in human HeLa cells assessed as increase in gamma-H2AX level at 0.5 to 1 uM after 24 hrs by Western blot analysis; type: functional, cell-based; how it was run: as §5
HeLa [15] = assay: Antiproliferative activity against human HeLa cells at 1 uM after 48 hrs in presence of 100 uM NAC by annexin-V staining based assay; type: functional, cell-based
How it was run: (§7)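 HeLa cells treated with compound at 1.0 µM for 48 h together with 100 µM N-acetyl-L-cysteine or DL-α-tocopherol acetate. Cell death measured by annexin-V assay with flow cytometry. Means ± S.E.M. of three independent experiments.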

HeLa [16] = assay: Antiproliferative activity against human HeLa cells at 1 uM after 48 hrs in presence of 100 uM TOC by annexin-V staining based assay; type: functional, cell-based; how it was run: as §7

## C=C(Br)C(=O)Nc1ccc2c(c1)/C(=C/c1ccsc1)C(=O)N2
HL-60
  pIC50: 6.46
Jurkat [1]
  pIC50: 6.72
CCRF-CEM
  pIC50: 8.40
RS4-11
  pIC50: 6.72
HeLa [2]
  pIC50: 5.46
HT-29
  pIC50: 6.22
MCF7
  pIC50: 5.55
[3]
  inhibition: 5 to 20%

## C#CC(=O)Nc1ccc2c(c1)/C(=C/c1ccc[nH]1)C(=O)N2
HL-60
  pIC50: 5.24
Jurkat [1]
  pIC50: 6.47
CCRF-CEM
  pIC50: 7.30
RS4-11
  pIC50: 7.15
HeLa [2]
  pIC50: 5.36
HT-29
  pIC50: 5.64
MCF7
  pIC50: 5.43
[3]
  inhibition: 5 to 20%
HeLa [4]
  Activity: inactive

## C=C(Br)C(=O)Nc1ccc2c(c1)/C(=C\c1cccs1)C(=O)N2
HL-60
  pIC50: 7.82
Jurkat [1]
  pIC50: 7.80
CCRF-CEM
  pIC50: 8.00
RS4-11
  pIC50: 7.52
HeLa [2]
  pIC50: 5.74
HT-29
  pIC50: 5.26
MCF7
  pIC50: 5.64
[3]
  inhibition: 5 to 20%

## C=C(Br)C(=O)Nc1ccc2c(c1)/C(=C/c1cccs1)C(=O)N2
HL-60
  pIC50: 6.64
Jurkat [1]
  pIC50: 6.68
CCRF-CEM
  pIC50: 7.46
RS4-11
  pIC50: 8.70
HeLa [2]
  pIC50: 5.77
HT-29
  pIC50: 6.62
MCF7
  pIC50: 5.77
[3]
  inhibition: 5 to 20%

## C=C(Br)C(=O)Nc1ccc2c(c1)/C(=C/c1ccc(C)s1)C(=O)N2
HL-60
  pIC50: 7.62
Jurkat [1]
  pIC50: 6.44
CCRF-CEM
  pIC50: 8.05
RS4-11
  pIC50: 7.30
HeLa [2]
  pIC50: 5.80
HT-29
  pIC50: 6.25
MCF7
  pIC50: 5.52
[3]
  inhibition: 5 to 20%

## Nc1ccc2c(c1)C(=Cc1ccsc1)C(=O)N2
CCRF-CEM
  pIC50: < 5.00
RS4-11
  pIC50: < 5.00

## C=C(Br)C(=O)Nc1ccc2c(c1)/C(=C\c1sccc1C)C(=O)N2
HL-60
  pIC50: 7.41
Jurkat [1]
  pIC50: 7.40
CCRF-CEM
  pIC50: 9.05
RS4-11
  pIC50: 8.40
HeLa [2]
  pIC50: 6.35
HT-29
  pIC50: 6.48
MCF7
  pIC50: 5.64
PBL [5]
  pIC50: 6.35
PBL [6]
  pIC50: 5.91
[3]
  inhibition: 5 to 20%
HeLa [7]
  Activity: 20%
Jurkat [8]
  Activity: Active
HeLa [9]
  Activity: Active
Jurkat [10]
  Activity: Active
HeLa [11]
  Activity: Active
HeLa [12]
  Activity: Active
Jurkat [13]
  Activity: Active
HeLa [14]
  Activity: Active
HeLa [15]
  Activity: Active
HeLa [16]
  Activity: inactive

## C=C(Br)C(=O)Nc1ccc2c(c1)/C(=C\c1ccsc1)C(=O)N2
HL-60
  pIC50: 6.11
Jurkat [1]
  pIC50: 7.25
CCRF-CEM
  pIC50: 8.22
RS4-11
  pIC50: 6.72
HeLa [2]
  pIC50: 5.59
HT-29
  pIC50: 6.51
MCF7
  pIC50: 5.68
[3]
  inhibition: 5 to 20%

## C=C(Br)C(=O)Nc1ccc2c(c1)/C(=C/c1ccc[nH]1)C(=O)N2
HL-60
  pIC50: 6.85
Jurkat [1]
  pIC50: 6.96
CCRF-CEM
  pIC50: 8.52
RS4-11
  pIC50: 9.00
HeLa [2]
  pIC50: 6.30
HT-29
  pIC50: 6.10
MCF7
  pIC50: 6.15
PBL [5]
  pIC50: 5.82
PBL [6]
  pIC50: 6.07 to 6.08
[3]
  inhibition: 50%
HeLa [7]
  Activity: 20%
Jurkat [8]
  Activity: Active
HeLa [9]
  Activity: Active
Jurkat [10]
  Activity: Active
HeLa [11]
  Activity: Active
HeLa [12]
  Activity: Active
Jurkat [13]
  Activity: Active
HeLa [14]
  Activity: Active
HeLa [15]
  Activity: Active
HeLa [16]
  Activity: inactive

## C=C(Br)C(=O)Nc1ccc2c(c1)CC(=O)N2
HL-60
  pIC50: 6.46
Jurkat [1]
  pIC50: 5.96
CCRF-CEM
  pIC50: 6.66
RS4-11
  pIC50: 6.66
HeLa [2]
  pIC50: 5.35
HT-29
  pIC50: 5.36
MCF7
  pIC50: 5.48
[3]
  inhibition: 5 to 20%

## C=C(Br)C(=O)Nc1ccc2c(c1)/C(=C\c1ccc(C)s1)C(=O)N2
HL-60
  pIC50: 7.92
Jurkat [1]
  pIC50: 6.82
CCRF-CEM
  pIC50: 9.00
RS4-11
  pIC50: 7.70
HeLa [2]
  pIC50: 5.70
HT-29
  pIC50: 6.52
MCF7
  pIC50: 5.36
[3]
  inhibition: 5 to 20%

## C=C(Br)C(=O)Nc1ccc2c(c1)/C(=C/c1sccc1C)C(=O)N2
HL-60
  pIC50: 7.89
Jurkat [1]
  pIC50: 7.52
CCRF-CEM
  pIC50: 9.30
RS4-11
  pIC50: 9.40
HeLa [2]
  pIC50: 6.38
HT-29
  pIC50: 5.92
MCF7
  pIC50: 5.59
[3]
  inhibition: 5 to 20%

Source: ChEMBL document CHEMBL4033640, “Design, synthesis and biological evaluation of 3-substituted-2-oxindole hybrid derivatives as novel anticancer agents” (Eur J Med Chem, 2017)
